A short description of assay [1]: Cytotoxicity against KB cells was determined by crystal violet staining and spectrophotometric quantitation of dye eluted from stained cells. Format: functional, cell-based. In outline:
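KB cells seeded at 3000–5000 per well, incubated overnight at 37 °C, then exposed to compound at six to eight concentrations for 48 h at 37 °C in CO₂ (two population doublings). Fixed with 95% ethanol, stained with 0.1% crystal violet, dye eluted with acidified ethanol, read at 570 nm. IC50 by linear regression of % inhibition vs log10 concentration.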

For another assay, the system named is Human betaherpesvirus 5. The assay can be described thus: Inhibitory concentration required against human cytomegalovirus (HCMV) expressed in HFF cells was determined by plaque reduction assay. Format: functional, organism-based. As to conditions: Human betaherpesvirus 5, HFF. In short, it runs like this: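 HCMV Towne strain, isolate P₀. HFF monolayers infected with about 100 pfu per cm²; after adsorption, compound (diluted from 10 mg/mL DMSO stock) added at four to eight concentrations in duplicate wells. Incubated 7–10 days at 37 °C, fixed and stained with crystal violet, plaques counted microscopically. IC50 from regression of % plaque reduction vs log10 concentration; ganciclovir as positive control.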

In the next assay the test system is HFF. As to the kind of experiment: Cytotoxicity produced in stationary HFF cells was determined by microscopic inspection of uninfected cells. It is filed as functional, cell-based. As to conditions: Homo sapiens. In outline:
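Uninfected stationary HFF cells inspected microscopically for cytotoxicity, scored at the time of HCMV plaque enumeration (7–10 days at 37 °C), duplicate wells. Compounds from 10 mg/mL DMSO stocks diluted in growth medium. IC50 from linear regression of % inhibition vs log10 concentration.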

A further assay deals with Human alphaherpesvirus 1. The assay can be described thus: Inhibitory concentration required against herpes simplex virus type-1 (HSV-1) expressed in BSC-1 cells was determined by ELISA assay. It is filed as functional, organism-based. The note with it: Human alphaherpesvirus 1, BSC-1. In short, it runs like this: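 HSV-1 KOS strain. BSC-1 cells, 10 000 per well in MEM(E) with 10% calf serum, incubated overnight at 37 °C, then drug plus virus at 100 pfu/well, quadruplicate wells, 3 days at 37 °C. Detection with HRP-conjugated rabbit anti-HSV-1 antibody and TMB substrate, stopped with H₂SO₄ after 15 min, absorbance at 450 and 570 nm. IC50 by regression vs log10 concentration; acyclovir as positive control.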
For orientation: ELISA stands for enzyme-linked immunosorbent assay.

Each structure is given as a SMILES string.

This is an account of results in ChEMBL document CHEMBL1137100, “Design, synthesis, and antiviral activity of certain 3-substituted 2,5,6-trichloroindole nucleosides” (J Med Chem, 2004).

The IC50 is the concentration that inhibits the measured activity by half. A low value points to greater potency in that assay.

For `CC(=O)OC[C@H]1OC(n2c(Cl)c(C=O)c3cc(Cl)c(Cl)cc32)[C@H](O)[C@@H]1O` (some centres not stated), the IC50 in assay [1] was 35 µM; in the assay on Human betaherpesvirus 5, < 0.1 µM; in the assay on HFF, 32 µM; in the assay with Human alphaherpesvirus 1, 20 µM.

For the molecule `CC(=O)OC[C@H]1OC(n2c(Br)c(C=O)c3cc(Cl)c(Cl)cc32)[C@H](O)[C@@H]1O` (some centres not stated), the IC50 in assay [1] amounted to 40 µM; with Human betaherpesvirus 5, 0.32 µM; with HFF it was 32 µM; in the assay on Human alphaherpesvirus 1, 15 µM.

Turning to `OC[C@H]1O[C@@H](n2c(Br)nc3cc(Cl)c(Cl)cc32)C(O)[C@@H]1O` (single isomer, unassigned), the IC50 was > 100 µM in assay [1], 0.7 µM with Human betaherpesvirus 5 and 130 µM in the assay with Human alphaherpesvirus 1.

Take `OC[C@H]1O[C@@H](n2c(Cl)nc3cc(Cl)c(Cl)cc32)C(O)[C@@H]1O` (single isomer, unassigned): the IC50 in assay [1] was 210 µM; in the assay on Human betaherpesvirus 5 it was 2.9 µM.

Regarding `OC[C@H]1OC(n2c(Cl)c(Cl)c3cc(Cl)c(Cl)cc32)C(O)[C@@H]1O` (single isomer, unassigned), the IC50 in assay [1] was 80 µM; with Human betaherpesvirus 5 it was 38 µM; in the assay with HFF, 32 µM; in the assay on Human alphaherpesvirus 1, 45 µM.

`O=Cc1c(Br)n(C2O[C@H](CO)[C@@H](O)C2O)c2cc(Cl)c(Cl)cc12` (single isomer, unassigned): the IC50 in assay [1] came to 50 µM; in the assay on Human betaherpesvirus 5, 0.32 µM; in the assay on HFF, 32 µM; with Human alphaherpesvirus 1 it was 20 µM.

Consider `N#Cc1c(Cl)n(C2O[C@H](CO)[C@@H](O)C2O)c2cc(Cl)c(Cl)cc12` (single isomer, unassigned), for which the IC50 was found to be 65 µM in assay [1], 0.55 µM in the assay with Human betaherpesvirus 5, 32 µM with HFF and 15 µM in the assay on Human alphaherpesvirus 1.

On to `CCC(=O)c1c(Cl)n(C2O[C@H](CO)[C@@H](O)C2O)c2cc(Cl)c(Cl)cc12` (single isomer, unassigned), for which the IC50 is 100 µM in assay [1], 2.5 µM in the assay with Human betaherpesvirus 5, > 100 µM in the assay on HFF and 20 µM with Human alphaherpesvirus 1.

On to `O=C(c1c(Cl)n(C2O[C@H](CO)[C@@H](O)C2O)c2cc(Cl)c(Cl)cc12)C(F)(F)F` (single isomer, unassigned), for which the IC50 came to 20 µM in assay [1], 6.2 µM in the assay on Human betaherpesvirus 5, 32 µM in the assay on HFF and 15 µM with Human alphaherpesvirus 1.

For `CC(=O)OC[C@H]1OC(n2c(Cl)c(C#N)c3cc(Cl)c(Cl)cc32)C(O)[C@@H]1O` (single isomer, unassigned), the IC50 turned out to be 70 µM in assay [1], 2.5 µM in the assay on Human betaherpesvirus 5, 32 µM in the assay with HFF and 50 µM in the assay with Human alphaherpesvirus 1.

Regarding `OC[C@H]1OC(n2c(Cl)c(-c3ccsc3)c3cc(Cl)c(Cl)cc32)C(O)[C@@H]1O` (single isomer, unassigned), the IC50 in assay [1] is 60 µM; in the assay with Human betaherpesvirus 5, 31 µM; in the assay with HFF, > 100 µM; in the assay on Human alphaherpesvirus 1, 45 µM.

Turning to `O=CCc1c(Cl)n(C2O[C@H](CO)[C@@H](O)C2O)c2cc(Cl)c(Cl)cc12` (single isomer, unassigned), the IC50 was 70 µM in assay [1], 4 µM in the assay with Human betaherpesvirus 5, > 100 µM in the assay with HFF and > 100 µM with Human alphaherpesvirus 1.

`O=Cc1c(Cl)n(C2O[C@H](CO)[C@@H](O)C2O)c2cc(Cl)c(Cl)cc12` (single isomer, unassigned): the IC50 worked out at 45 µM in assay [1], 0.23 µM in the assay with Human betaherpesvirus 5, 45 µM with HFF and 40 µM with Human alphaherpesvirus 1.

On to `CC(=O)c1c(Cl)n(C2O[C@H](CO)[C@@H](O)C2O)c2cc(Cl)c(Cl)cc12` (single isomer, unassigned), for which the IC50 in assay [1] is 50 µM; in the assay with Human betaherpesvirus 5 it was 0.31 µM; in the assay with HFF it was > 100 µM; in the assay on Human alphaherpesvirus 1, 20 µM.

With `OC[C@H]1OC(n2c(Cl)c(-c3ccco3)c3cc(Cl)c(Cl)cc32)C(O)[C@@H]1O` (single isomer, unassigned), the IC50 in assay [1] was 80 µM; in the assay with Human betaherpesvirus 5, 42 µM; in the assay on HFF, 32 µM; with Human alphaherpesvirus 1, 50 µM.

In the case of `OC[C@H]1OC(n2c(Cl)c(I)c3cc(Cl)c(Cl)cc32)C(O)[C@@H]1O` (single isomer, unassigned), the IC50 is 65 µM in assay [1], 12 µM in the assay on Human betaherpesvirus 5, 32 µM in the assay with HFF and 20 µM in the assay on Human alphaherpesvirus 1.

On to `CCC(=O)c1c(Cl)n(C2O[C@H](COC(C)=O)[C@@H](O)C2O)c2cc(Cl)c(Cl)cc12` (single isomer, unassigned), for which the IC50 in assay [1] is 100 µM; in the assay on Human betaherpesvirus 5 it was 3.2 µM; in the assay with HFF, > 100 µM; in the assay with Human alphaherpesvirus 1, 15 µM.

Turning to `CC(=O)OC[C@H]1OC(n2c(Cl)c(C(C)=O)c3cc(Cl)c(Cl)cc32)C(O)[C@@H]1O` (single isomer, unassigned), the IC50 in assay [1] stood at 40 µM; in the assay with Human betaherpesvirus 5, 0.3 µM; in the assay on HFF it was 32 µM; in the assay with Human alphaherpesvirus 1, 20 µM.

In the case of `CCCC(=O)OC[C@H]1OC(n2c(Cl)c(C=O)c3cc(Cl)c(Cl)cc32)C(O)[C@@H]1O` (single isomer, unassigned), the IC50 in assay [1] was determined as 40 µM; in the assay with Human betaherpesvirus 5, 0.25 µM; in the assay on HFF it was 32 µM; in the assay on Human alphaherpesvirus 1, 9 µM.

Turning to `Cc1c(Cl)n(C2O[C@H](CO)[C@@H](O)C2O)c2cc(Cl)c(Cl)cc12` (single isomer, unassigned), the IC50 was > 100 µM in assay [1], 32 µM in the assay with Human betaherpesvirus 5, 32 µM in the assay with HFF and 70 µM with Human alphaherpesvirus 1.

As for `COC(=O)OC[C@H]1OC(n2c(Cl)c(C=O)c3cc(Cl)c(Cl)cc32)C(O)[C@@H]1O` (single isomer, unassigned), the IC50 in assay [1] was 50 µM; with Human betaherpesvirus 5 it was 0.2 µM; in the assay on HFF it was 32 µM; with Human alphaherpesvirus 1, 15 µM.

`CCC(=O)OC[C@H]1OC(n2c(Cl)c(C=O)c3cc(Cl)c(Cl)cc32)C(O)[C@@H]1O` (single isomer, unassigned): the IC50 in assay [1] was 50 µM; with Human betaherpesvirus 5, 0.22 µM; in the assay on HFF, 32 µM; in the assay on Human alphaherpesvirus 1 it was 10 µM.

On to `Nc1nc2c(ncn2COC(CO)CO)c(=O)[nH]1` [GANCICLOVIR], for which the IC50 (in assay [1]; in the assay on HFF) was > 100 µM each time.
